The values below come from ChEMBL document CHEMBL4811250, “Discovery and Optimization of 2H-1λ2-Pyridin-2-one Inhibitors of Mutant Isocitrate Dehydrogenase 1 for the Treatment of Cancer” (J Med Chem, 2021).

“And” between values parts separate entries of the source, which are not always exact repeats. Equal entries are not always repeated.

The nature of data set [1]: Metabolic stability in rat liver microsomes assessed as half life incubated for 15 mins by high resolution LC/MS analysis. It counts as ADME, Microsome. The conditions noted are these: 0.25 h. The gist of the method:
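Rat liver microsomes (0.5 mg/mL protein) with 1.0 μM compound and NADPH regenerating system in 100 mM phosphate pH 7.4, 15 min at 37 °C. Quenched with acetonitrile containing albendazole internal standard. Percent remaining measured by high-resolution LC/MS.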

The nature of data set [2]: Permeability of compound at pH 7.4 by PAMPA assay. Type of data set: ADME. The gist of the method:
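Stirring double-sink PAMPA using a lipid/dodecane membrane tuned for GI passive permeability, pH 7.4 on donor and acceptor sides. Compound at 0.05 mM (0.5% DMSO), 30 min permeation at room temperature with donor stirring. Donor and acceptor concentrations read by UV plate reader.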

A short description of data set [3]: Kinetic solubility of the compound in pH 7.4 phosphate buffer measured after 6 hrs by UV spectroscopy. Type of data set: physicochemical. The conditions noted are these: read-out: Kinetic_solubility.
Data set [4] deals with Isocitrate dehydrogenase [NADP] cytoplasmic (Homo sapiens), O75874 [R132H]. Description: Inhibition of IDH1 R132H mutant (unknown origin) expressed in human U87 cells assessed as R-2-hydroxyglutarate production at 100 nM after 48 hrs by LC-MS analysis. It counts as cell-based. Further details: scale not given: the % may be the effect or the level left. The gist of the method: (§1)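 U87-R132H cells (8000/well, DMEM high glucose, 10% FBS) were seeded, cultured overnight at 37 °C and 5% CO2, then given compound or DMSO. After 48 h, 2-HG secreted into the medium was measured by RapidFire LC-MS. Cell viability was checked by CellTiter-Glo.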
Sequence of Isocitrate dehydrogenase [NADP] cytoplasmic (Homo sapiens), O75874 [R132H] (O75874 whole entry R132H): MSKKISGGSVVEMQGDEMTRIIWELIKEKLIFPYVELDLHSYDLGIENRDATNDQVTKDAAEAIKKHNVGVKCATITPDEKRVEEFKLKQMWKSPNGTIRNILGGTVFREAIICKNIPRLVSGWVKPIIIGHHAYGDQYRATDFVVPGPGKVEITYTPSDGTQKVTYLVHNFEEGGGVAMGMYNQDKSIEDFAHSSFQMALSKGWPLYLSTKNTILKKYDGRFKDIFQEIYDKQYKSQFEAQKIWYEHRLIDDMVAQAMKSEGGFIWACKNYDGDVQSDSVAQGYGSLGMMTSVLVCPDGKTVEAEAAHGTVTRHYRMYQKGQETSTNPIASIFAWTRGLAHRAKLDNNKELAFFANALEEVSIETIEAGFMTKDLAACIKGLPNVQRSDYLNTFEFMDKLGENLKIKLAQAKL

The test system is the same in data set [5]. Nature of the data set: Inhibition of IDH1 R132H mutant (unknown origin) expressed in human U87 cells assessed as R-2-hydroxyglutarate production at 500 nM after 48 hrs by LC-MS analysis. Type of data set: cell-based. Further details: scale not given: the % may be the effect or the level left. The gist of the method: as §1
Data set [6] is described as follows: Tmax in CD1 mouse brain at 30 mg/kg, po measured up to 24 hrs by LC-MS/MS analysis. It counts as ADME, organism-based. The gist of the method:
(§2)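 Fed male CD1 mice (6–8 weeks, ~25–30 g) given a single 30 mpk oral dose as a 3 mg/mL solution in 20% PEG300, 40% Solutol solution (30% w/w in water), 40% DI water. Plasma (heparin-Na, heart puncture) and whole brain taken from N=3 mice per time point, 15 min to 24 h. LC/MS/MS quantitation gave Tmax, Cmax and AUC.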

The nature of data set [7]: Cmax in CD1 mouse brain at 30 mg/kg, po measured up to 24 hrs by LC-MS/MS analysis. Further details: route oral, dose 30 mg/kg, time <=24. Type of data set: ADME, organism-based. The gist of the method: as §2
A short description of data set [8]: AUClast in CD1 mouse brain at 30 mg/kg, po measured up to 24 hrs by LC-MS/MS analysis. Conditions: in vivo. It counts as ADME, organism-based. The gist of the method: as §2
The nature of data set [9]: Ratio of AUClast in plasma to brain in CD1 mouse at 30 mg/kg, po measured up to 24 hrs by LC-MS/MS analysis. Type of data set: ADME, organism-based. Conditions: in vivo. The gist of the method:
as §2

Data set [10] is described as follows: Ratio of Cmax in plasma to brain in CD1 mouse at 30 mg/kg, po measured up to 24 hrs by LC-MS/MS analysis. It counts as ADME, organism-based. The conditions noted are these: in vivo. The gist of the method:
as §2

Data set [11] is described as follows: Tmax in CD1 mouse plasma at 30 mg/kg, po measured up to 24 hrs by LC-MS/MS analysis. Type of data set: ADME, organism-based. The gist of the method: as §2
Data set [12] in a line: Cmax in CD1 mouse plasma at 30 mg/kg, po measured up to 24 hrs by LC-MS/MS analysis. Type of data set: ADME, organism-based. On the set-up: route oral, dose 30 mg/kg, time <=24. The gist of the method: as §2
Data set [13] can be described thus: AUClast in CD1 mouse plasma at 30 mg/kg, po measured up to 24 hrs by LC-MS/MS analysis. Type of data set: ADME, organism-based. Further details: route oral, dose 30 mg/kg, time <=24. The gist of the method:
as §2

A short description of data set [14]: Drug level in human U87MG cells expressing IDH1 R132H mutation transfected in NCr mouse plasma at 30 mg/kg, po measured after 24 hrs by LC-MS/MS analysis. Conditions: read-out: Drug uptake. It counts as ADME, organism-based, U-87MG ATCC. The gist of the method:
(§3)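 Mice bearing subcutaneous U87MG glioblastoma cells carrying IDH1 R132H (1 x 10^7 cells/mouse) were staged at ~200 mg and randomized. Each received a single oral 30 mg/kg dose; vehicle was 10% NMP, 40% PEG300, 25% [30% Solutol in water], 25% DI water. K2EDTA blood and tumors were taken under isoflurane from 4 mice per group at 1–48 h. Drug was quantified by validated LC-MS/MS.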

Data set [15] is described as follows: Drug level in human U87MG cells expressing IDH1 R132H mutation transfected in NCr mouse plasma at 30 mg/kg, po measured after 36 hrs by LC-MS/MS analysis. It counts as ADME, organism-based, U-87MG ATCC. Conditions: read-out: Drug uptake. The gist of the method:
as §3

A short description of data set [16]: Drug level in human U87MG cells expressing IDH1 R132H mutation transfected in NCr mouse plasma at 30 mg/kg, po measured after 48 hrs by LC-MS/MS analysis. It counts as ADME, organism-based, U-87MG ATCC. The conditions noted are these: read-out: Drug uptake. The gist of the method: as §3

With `CCc1ccc(Cl)cc1-n1c(C=C(C)C)c(C(=O)N2CCNCC2)cc(-c2nc(-c3ccc(Cl)cc3)cs2)c1=O`, the t1/2 in data set [1] was above 0.5 h. In data set [2], the permeability was 255 10^-6 cm/s and 434 10^-6 cm/s. In addition, the solubility kinetic at 6 h in data set [3] was below 1 µg/mL. Also, the Activity in data set [4] stood at 5.9%; in data set [5] it was 4.1%. For the same molecule, the Tmax turned out to be 6 h in [6] and 4 h in [11]. Further, the Cmax is 595 ng/g in data set [7] and 2010 ng/mL in data set [12]. For the same molecule, in data set [8], the AUClast is 7000 ng·h/g. Besides, the “Ratio AUC” value in data set [9] was determined as 3.52. In [10], the Ratio is given as 3.68. In [13], this molecule came in with an AUC(0-t) at 24 h of 24400 ng·h/mL. For the same molecule, in [14], the concentration at 24 h came out at 9.5 µM. The concentration at 36 h in data set [15] came to 7.2 µM. In addition, in data set [16], the concentration at 48 h was determined as 6.8 µM.
